A selection: hits, their analogues and other compounds. The true share with any hit is near 9.8%.
Rad51 HR inh: human RAD51 strand exchange inhibitors, primary screen, biochemical, fluorescence; AID 1385, 2008; hRad51 DNA strand exchange, fluorescence dequenching; 200,000 tested, 0.085% active; inhibition, % at 10 µM; DNA repair protein RAD51 homolog 1 (Homo sapiens), Q06609;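 active = inhibition above 40% at the single screening dose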;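 note: 0% = DMSO control wells and 100% = blanks with heterologous ssDNA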
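material = hRad51 filaments on single-stranded DNA | reagent = Donor/quencher-labelled 47-bp dsDNA substrate | compound = 10 µM final, single point | schedule = strand-exchange reaction 15 min at room temperature | measured by = fluorescein emission 520 nm, excitation 485 nm | read-out basis = % inhibition versus plate control and blank means | benchmarks = plate controls and plate blanks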
L major viab: Leishmania major promastigote growth inhibition, primary screen; 200,000 tested, 9% active; inhibition, % at 10 µM; AID 1063, 2008; Leishmania major promastigotes, resazurin fluorescence viability; in the data active = inhibition above about 50%;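 note: promastigotes grown with compound for 44 hours at 28 °C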
PMI act hi M6P: human PMI activators, high substrate, primary screen, biochemical, fluorescence intensity, near-saturating mannose 6-phosphate; Mannose-6-phosphate isomerase (Homo sapiens), P34949; coupled PMI enzyme assay, resazurin fluorescence, 20 min; hits give high values; 1 = untreated enzyme, 0 = substrate-free blank; activation factor at 20 µM; 190,000 tested, 0.34% active;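 active = activation factor of 2 or more at 20 µM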
Target sequence (P34949 whole entry, looked up): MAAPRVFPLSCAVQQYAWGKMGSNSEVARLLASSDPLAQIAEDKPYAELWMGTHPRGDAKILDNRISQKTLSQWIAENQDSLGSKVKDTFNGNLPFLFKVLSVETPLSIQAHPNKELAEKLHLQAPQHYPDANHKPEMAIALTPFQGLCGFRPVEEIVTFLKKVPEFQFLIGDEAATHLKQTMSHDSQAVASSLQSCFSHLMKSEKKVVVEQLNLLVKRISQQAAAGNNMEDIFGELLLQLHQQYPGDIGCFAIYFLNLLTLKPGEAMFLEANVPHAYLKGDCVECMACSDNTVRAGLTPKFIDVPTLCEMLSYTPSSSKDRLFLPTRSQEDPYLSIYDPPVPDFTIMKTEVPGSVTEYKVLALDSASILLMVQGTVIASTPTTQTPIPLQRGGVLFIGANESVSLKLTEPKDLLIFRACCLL
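Test system: human phosphomannose isomerase with PGI, G6PDH, diaphorase coupling enzymes; amount: 15 ng/mL PMI; incubation: enzyme reaction with compound 20 min at room temperature; technique: resorufin fluorescence (Ex 544/Em 590 nm) from resazurin via diaphorase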
m-calpain inh: inhibitors of pig calpain II, primary screen, biochemical, fluorogenic peptide substrate, 1536-well | purified calpain II, 30 min | inhibition, % at 16 µM | 220,000 tested, 0.37% active;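 active = inhibition above about 50%, limit read from the data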
PMI activator: activators of human PMI, primary screen, biochemical, fluorescence intensity, near-Km mannose 6-phosphate | 190,000 tested, 0.005% active | Mannose-6-phosphate isomerase (Homo sapiens), P34949 | AID 1214, 2008 | purified human PMI, coupled resazurin fluorescence, 20 min; hits give high values; 1 = vehicle control, 0 substrate-free wells | activation factor at 20 µM;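 active = activation factor of 2 or more at 20 µM, relative to plate controls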
WT yeast gro inh: growth inhibition of WT strain, primary screen, mitochondrial fusion inhibitor project, WT and mutant strains, chemical genetic; inhibition, % at 10 µM; mitochondrial fusion phenotypic screen; 190,000 tested, 2.1% active; in the data active = inhibition above about 58%; tested in S. cerevisiae
* hit, by the source's call; i = inactive; · = no result shown.

SMILES | Rad51 HR inh | L major viab | PMI act hi M6P | m-calpain inh | PMI activator | WT yeast gro inh
CN1CCN(C(c2cccc(Cl)c2)c2ccccc2Cl)CC1 (stereo not drawn) | -0.3 | 97.6* | 1.1 | 4.8 | 1.2 | 23.2
O=C(CSc1nc2ncc(Br)cc2[nH]1)c1cccc([N+](=O)[O-])c1 | 1.4 | 53.8* | 0.8 | -5.3 | 0.9 | 15.7
CCc1ccccc1S(=O)(=O)Cc1ccc(C(=O)NCc2cccs2)o1 | -4.5 | 2.0 | 1 | -2.7 | 0.9 | -12.2
Cc1cccc(N2CCN(C(=O)C3CCN(S(=O)(=O)c4cccc5cccnc45)CC3)CC2C)c1 (stereo not drawn) | · | 14.2 | 0.9 | -53.9 | 0.9 | 11.2
O=C(NCCCn1ccnc1)Nc1ccc(Cl)c(Cl)c1 | -2.1 | 95.5* | 0.9 | -35.4 | 1 | 27.4
Cc1ccccc1NCc1ccc(O)c2ncccc12 | 2.0 | 100.4* | 0.2 | -4.2 | 0.4 | -6.7
CC1CCCc2sc3nc(NCc4ccco4)n4ncnc4c3c21 (stereo not drawn) | -1.2 | 7.4 | 1 | -9.3 | 1 | 79.0*
Cn1c(Cl)c(/C=N/OC(=O)c2ccc(Cl)cc2)c2ccccc21 | -1.6 | -4.8 | 1 | -45.0 | 0.9 | 14.6
Cc1ccc(NC(=S)NCc2ccc3c(c2)OCO3)cc1C | 18.8 | -4.5 | 1 | 15.0 | 0.8 | 60.9*
COc1ccccc1NC(=O)Cn1c(=O)oc2ccccc21 | -1.3 | 1.6 | 0.9 | -10.6 | 1 | 1.1
C=CCOc1c(/C=N\NC(N)=O)cccc1OC | 18.4 | · | · | -12.1 | · | ·
O=C1CN(CC(=O)Nc2cccc(Cl)c2Cl)c2ccccc2N1 | -9.2 | -1.0 | 1.4 | -35.7 | 1.4 | 10.4
CC(=O)Nc1ncc(Cc2cc(Cl)ccc2Cl)s1 | 2.2 | 19.8 | 0.9 | 20.4 | 0.9 | 76.5*
CC(O)CC(C(=O)NNc1ccccc1)C(=O)NNc1ccccc1 (stereo not drawn) | 3.5 | 62.8* | 2.5* | -18.0 | 1.7 | 53.1
O=[N+]([O-])c1cc(CN2CCOCC2)c2cccnc2c1O | -2.2 | -4.0 | 0.6 | -12.6 | 0.9 | -13.2
CCC(=O)Nc1nnc(-c2ccccn2)o1 | 0.4 | -2.9 | 1 | -9.6 | 0.8 | -8.8
COCC(C)NC(=O)c1oc2c(c1C)C1(CCC2)SCCS1 (stereo not drawn) | 20.0 | 1.6 | 0.8 | 10.9 | 0.9 | 3.4
C[C@@H]1C=C(C(=O)N2CCOCC2)O[C@H](OCc2ccc(CO)cc2)C1 | -3.4 | -8.3 | 1 | -1.8 | 0.8 | -37.2
NC(=O)c1ccsc1NC(=O)c1coc2ccccc2c1=O | 32.4 | 9.0 | 1.1 | -10.9 | 1 | 4.5
CCCCCC(=O)NC(=S)NC1C2CC3CC(C2)CC1C3 (stereo not drawn) | · | · | · | 35.0 | · | ·
CN(C)c1nc(C(F)(F)F)cc(=O)[nH]1 | 5.2 | -6.7 | 1 | -20.9 | 1 | 3.6
NS(=O)(=O)c1ccc(CCNC(=O)CSc2nc3ccsc3c(=O)n2C2CC2)cc1 | 2.2 | -2.4 | 1.2 | 7.7 | 1.1 | -4.2
CCOC(=O)C1CCN(C(=O)c2sccc2Cl)CC1 | 23.3 | · | · | 14.1 | · | ·
CCCCN(C)CC(O)Cn1cc(/C=C/C(=O)c2cccs2)c2ccccc21 (stereo not drawn) | -44.1 | 69.5* | 0.8 | 0.1 | 0.8 | 12.0
O=C(c1cn(-c2ccccc2)nc1-c1cccs1)N1CCN(c2ccccn2)CC1 | -2.6 | 57.4* | 0.7 | -28.1 | 0.7 | 45.4
CC(=O)O/N=C1\C(=O)N(Cc2ccc(C)cc2)c2ccccc21 | 27.4 | -10.8 | 1 | 57.9* | 1.1 | 33.2
COc1ccc(C(=O)N/N=C/c2ccc(SC)cc2)cc1 | -11.7 | -4.6 | 1.2 | -21.3 | 1.1 | -0.5
O=C(c1ccco1)N1CCN(S(=O)(=O)c2ccccc2[N+](=O)[O-])CC1 | 3.5 | -7.7 | 0.9 | 0.9 | 0.9 | -7.4
O=C(NCc1ccco1)c1ccc([N+](=O)[O-])o1 | 7.3 | 62.5* | 1 | -41.9 | 1.2 | -17.1

Bioassay records: PubChem, several laboratories
